One assay has as its target Src (Homo sapiens, UniProt P12931). As to the kind of experiment: in vitro kinase assay, active Src. The format is biochemical.
Another assay has as its system MDA-MB-231 cells. The assay is described as follows: serum-induced Matrigel invasion assay, MDA-MB-231 cells. The format is cell-based, human. The conditions noted are these: MDA-MB-231, Matrigel, 15 h. The method in brief:
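MDA-MB-231 cells (2×10^5 cells/ml) were serum-starved 3 h and resuspended in serum-free DMEM. They were pretreated 30 min at room temperature with test compound or vehicle (final 0.3% DMSO). Transwell inserts (8-µm pore) were coated with 50 µg Matrigel for 1 h at 37°C and washed three times with DMEM. 2×10^4 cells were loaded, with serum in the lower chamber. After 15 h, invaded cells on the lower membrane face were counted. Mean ± SD of six independent experiments; Dunnett's test.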

For assay [1], the system named is Jurkat cells. As to the kind of experiment: CXCL12-induced chemotaxis, Transwell, Jurkat cells. It counts as cell-based. The note with it: pretreated 30 min, 5 nM CXCL12, 3 h. The essentials:
(§1)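 Cells at 2×10^6 cells/ml in RPMI1640 with 0.5% BSA were pretreated 30 min at room temperature with test compound or vehicle (final 0.3% DMSO). 2×10^5 cells went into the upper well (5-µm pore Transwell). The lower well held RPMI, 0.5% BSA, 5 nM CXCL12 and compound or vehicle. After 3 h at 37°C, migrated cells in the lower well were counted. Mean ± SD of four independent experiments; one-way ANOVA with Dunnett's test.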

For a further assay, the system named is JCaM1.6 cells. The assay is described as follows: CXCL12-induced chemotaxis, Transwell, JCaM1.6 cells. The conditions noted are these: Lck-deficient JCaM1.6, pretreated 30 min, 5 nM CXCL12, 3 h. The format is cell-based. The essentials:
as §1

For another assay, the target named is CaMKIα (Homo sapiens, UniProt Q14012). The assay is described as follows: in vitro kinase assay, CaMKIα. The format is biochemical.
Assay [2] relates to P-cofilin in Jurkat cells. As to the kind of experiment: CXCL12-induced cofilin phosphorylation in Jurkat cells. The format is cell-based. The note with it: 5 nM CXCL12 for 5 min. The method in brief:
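Jurkat cells (RPMI, 10% FCS) were stimulated with 5 nM CXCL12 for 5 min. Lysates in HEPES pH 7.4 lysis/kinase buffer were immunoblotted for P-cofilin, cofilin, P-MAPK and MAPK. P-cofilin was expressed relative to control cells, set at 1.0.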

For assay [3], the system named is P-cofilin in N1E-115 cells. The assay is described as follows: cofilin phosphorylation immunoblot in LIMK1-CFP-overexpressing N1E-115 cells. It counts as cell-based. The note with it: 30 min.
For a further assay, the target named is ROCK (Homo sapiens, UniProt Q13464). As to the kind of experiment: in vitro kinase assay, ROCK. It counts as biochemical.
The target in the next assay is PKCα (Homo sapiens, UniProt P17252). The assay is described as follows: in vitro kinase assay, PKCα. The format is biochemical.
Assay [4] has as its system Jurkat cells. The assay is described as follows: CXCL12-induced lamellipodium formation in Jurkat cells. The note with it: Dam 30 min, then 5 nM CXCL12 for 20 min. It counts as cell-based. The method in brief:
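Jurkat cells were given 5 µM test compound or vehicle for 30 min, then 5 nM CXCL12 for 20 min. They were fixed and stained with rhodamine–phalloidin for F-actin, then scored into three classes: large lamellipodia, small lamellipodia, or round without lamellipodium. 200–300 cells were counted per experiment. Class percentages are mean ± SD of three independent experiments.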

The subject of another assay is P-MAPK in Jurkat cells. As to the kind of experiment: CXCL12-induced MAPK phosphorylation in Jurkat cells. It counts as cell-based. The note with it: 5 nM CXCL12 for 5 min. The method in brief:
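Jurkat cells grown in RPMI with 10% FCS were stimulated with 5 nM CXCL12 for 5 min, with or without test compound. Cells were lysed in HEPES pH 7.4 lysis/kinase buffer containing NP-40, NaF, Na3VO4 and protease inhibitors. Lysates were immunoblotted for P-MAPK and total MAPK, alongside P-cofilin and cofilin.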

In another assay the target is PAK3 (Homo sapiens, UniProt O75914). As to the kind of experiment: in vitro kinase assay, PAK3. It counts as biochemical.
For assay [5], the target named is T1, LIMK1 (Homo sapiens, UniProt P53667). The format is biochemical. The note with it: range of inhibitor concentrations.
Assay [6] deals with P-cofilin in Vero 2-2 cells. As to the kind of experiment: 2D gel analysis of 32P-labeled phospho-proteins in whole cell lysates. The format is cell-based. The conditions noted are these: 10 μM, 5 h.
The test system of assay [7] is epidermal Langerhans cells. The assay is described as follows: hapten. It counts as in vivo, mouse. The conditions noted are these: 20 μM topical. The essentials:
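BALB/c mice (8–10 wk): each ear painted with 20 µl of 20 µM test compound in 2% DMSO in 1:4 acetone/olive oil, or vehicle. 30 min later, 20 µl 3% TNCB or vehicle applied, ± 20 µM compound; repainted at 12 h; ears taken 24 h post-TNCB. NH4SCN-separated, acetone-fixed epidermal sheets stained with FITC anti-I-Ad; confocal imaging, 15 areas/ear; five experiments, mean ± SD, ANOVA/Dunnett.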

Assay [8] deals with T1, LIMK1. As to the kind of experiment: in vitro kinase assay, LIMK1. The conditions noted are these: cofilin substrate; for effect on the kinase activity of LIMK1: concentrations of 1–30 μM. It counts as biochemical.
In a further assay the test system is Lck. The conditions noted are these: read-out: IC50 for Lck; ref Jayasuriya et al., 1992; cited from earlier work.

T1 sequence (P53667 whole entry): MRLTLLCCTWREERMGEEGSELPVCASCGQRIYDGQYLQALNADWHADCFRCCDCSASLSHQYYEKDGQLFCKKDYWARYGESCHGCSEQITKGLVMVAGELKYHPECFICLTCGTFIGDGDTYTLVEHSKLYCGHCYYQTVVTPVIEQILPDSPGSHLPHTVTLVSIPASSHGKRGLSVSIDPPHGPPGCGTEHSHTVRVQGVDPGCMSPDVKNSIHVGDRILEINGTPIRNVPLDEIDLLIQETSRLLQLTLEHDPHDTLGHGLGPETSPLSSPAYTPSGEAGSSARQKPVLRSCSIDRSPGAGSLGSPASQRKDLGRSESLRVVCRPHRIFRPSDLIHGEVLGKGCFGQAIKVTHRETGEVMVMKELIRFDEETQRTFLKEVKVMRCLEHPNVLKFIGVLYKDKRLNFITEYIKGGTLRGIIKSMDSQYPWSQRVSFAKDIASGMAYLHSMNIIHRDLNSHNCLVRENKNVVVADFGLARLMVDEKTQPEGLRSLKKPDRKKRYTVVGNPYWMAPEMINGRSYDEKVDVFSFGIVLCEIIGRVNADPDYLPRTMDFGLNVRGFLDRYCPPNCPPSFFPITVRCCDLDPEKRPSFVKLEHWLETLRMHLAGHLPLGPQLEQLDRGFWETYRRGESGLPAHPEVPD
Chain of CaMKIα (Q14012 1-293, species assumed): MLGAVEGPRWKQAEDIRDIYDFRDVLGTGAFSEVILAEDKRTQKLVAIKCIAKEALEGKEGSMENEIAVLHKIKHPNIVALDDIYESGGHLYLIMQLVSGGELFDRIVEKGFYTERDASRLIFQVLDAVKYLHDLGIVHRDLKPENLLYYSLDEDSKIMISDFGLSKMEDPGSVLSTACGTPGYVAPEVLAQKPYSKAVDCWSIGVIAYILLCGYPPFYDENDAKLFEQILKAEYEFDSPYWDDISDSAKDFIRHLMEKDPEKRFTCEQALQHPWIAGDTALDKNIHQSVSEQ
Chain of Src (P12931 270-523 limits assumed): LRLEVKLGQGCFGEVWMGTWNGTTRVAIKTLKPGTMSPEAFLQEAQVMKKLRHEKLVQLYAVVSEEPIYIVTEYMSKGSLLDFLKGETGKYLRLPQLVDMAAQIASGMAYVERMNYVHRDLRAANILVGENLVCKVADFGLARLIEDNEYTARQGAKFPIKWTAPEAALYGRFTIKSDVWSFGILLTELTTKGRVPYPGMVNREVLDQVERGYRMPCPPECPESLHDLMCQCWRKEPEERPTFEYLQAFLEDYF
Chain of PAK3 (O75914 177-559, species assumed): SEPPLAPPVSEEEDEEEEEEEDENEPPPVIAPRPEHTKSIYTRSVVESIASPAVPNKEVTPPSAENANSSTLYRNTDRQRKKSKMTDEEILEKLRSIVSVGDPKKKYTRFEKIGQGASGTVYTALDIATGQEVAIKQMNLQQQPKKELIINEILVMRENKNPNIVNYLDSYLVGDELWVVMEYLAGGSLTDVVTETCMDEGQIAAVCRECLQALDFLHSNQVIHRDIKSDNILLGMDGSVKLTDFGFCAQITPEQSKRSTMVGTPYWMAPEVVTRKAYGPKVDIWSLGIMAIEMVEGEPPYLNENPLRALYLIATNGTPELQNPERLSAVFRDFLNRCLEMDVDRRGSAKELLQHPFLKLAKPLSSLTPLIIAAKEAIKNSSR
Chain of ROCK (Q13464 1-727): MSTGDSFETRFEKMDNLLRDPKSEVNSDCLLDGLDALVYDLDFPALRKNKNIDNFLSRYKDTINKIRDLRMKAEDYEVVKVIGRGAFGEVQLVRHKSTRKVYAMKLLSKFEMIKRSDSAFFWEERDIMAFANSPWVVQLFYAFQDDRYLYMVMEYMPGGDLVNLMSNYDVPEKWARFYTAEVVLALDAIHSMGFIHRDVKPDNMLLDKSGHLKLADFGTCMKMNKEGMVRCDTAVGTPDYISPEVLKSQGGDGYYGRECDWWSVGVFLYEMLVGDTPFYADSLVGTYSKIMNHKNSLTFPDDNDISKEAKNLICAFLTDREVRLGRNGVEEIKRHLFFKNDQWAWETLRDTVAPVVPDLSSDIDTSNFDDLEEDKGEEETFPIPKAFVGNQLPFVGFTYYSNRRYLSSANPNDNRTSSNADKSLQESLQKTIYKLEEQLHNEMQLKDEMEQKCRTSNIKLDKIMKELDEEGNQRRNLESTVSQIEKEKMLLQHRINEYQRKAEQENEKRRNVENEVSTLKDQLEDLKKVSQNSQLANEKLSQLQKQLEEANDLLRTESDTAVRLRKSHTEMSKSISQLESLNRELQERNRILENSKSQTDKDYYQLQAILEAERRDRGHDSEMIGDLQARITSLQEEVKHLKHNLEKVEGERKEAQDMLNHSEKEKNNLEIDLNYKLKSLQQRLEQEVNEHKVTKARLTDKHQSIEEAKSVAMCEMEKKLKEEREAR

Turning to `COc1c(C=O)c(O)cc2c1C(=O)c1ccccc1C2=O` [Dam, 3-hydroxy-1-methoxy-9,10-dioxoanthraquinone-2-carbaldehyde], the IC50 at Src, against CaMKIα, against ROCK, at PKCα and on PAK3 was more than 20 µM throughout. Also, in the assay with MDA-MB-231 cells, the “concentration range significantly suppressing serum-induced invasion” value was 3 to 10 µM. The “concentration range inhibiting CXCL12-induced chemotaxis” value in the assay with Jurkat cells [1] and in the assay with JCaM1.6 cells was 3 to 10 µM throughout. For the same compound, the “concentration range suppressing CXCL12-induced increase of P-cofilin” value in [2] was 3 to 10 µM. In addition, in assay [3], the “concentration range significantly decreasing P-cofilin level” value lay within 5 to 10 µM. Further, in the assay with Jurkat cells [4], the “effect on lamellipodium formation after CXCL12 stimulation” value is “fewer cells with large lamellipodial protrusions and more cells with small or no lamellipodial protrusions”. Further, in the assay with P-MAPK in Jurkat cells, the “effect on increase in P-MAPK after CXCL12 stimulation” value was “unaffected”. Also, the “concentration range inhibiting the kinase activity of LIMK1 in detailed in vitro BiFC assays” value on LIMK1 [5] fell in the range of 5 to 10 µM. In assay [6], the “amount of P-cofilin in treated cells compared with untreated cells” value is reported as “decreased”. In addition, in assay [7] (TNCB), the “effect on hapten-induced Langerhans cell size changes” value was “no apparent effect”. For the same compound, the “effect on Langerhans cell density of control ears” value in [7] (no TNCB) is “no effect”.
As to `NO` [Hydroxylamine, hydroxylamine], on LIMK1 [8] (LIMK1-CFP), the “effect of hydroxylamine alone on LIMK1 activity” value is given as “no effect”.
Regarding `Cc1cc(O)c2c(c1)C(=O)c1cc(O)cc(O)c1C2=O` [emodin], the “effect on the kinase activity of LIMK1” value on LIMK1 [8] is “no appreciable effect”. Moreover, the IC50 with Lck is 18.5 µM.
Regarding `O=C1c2c(O)ccc(O)c2C(=O)c2c(NCCNCCO)ccc(NCCNCCO)c21` [mitoxantrone], the “effect on the kinase activity of LIMK1” value at LIMK1 [8] is “no appreciable effect”.
